Consider 11 molecules from ChEMBL document CHEMBL1144004, “Synthesis of (nor)tropeine (di)esters and allosteric modulation of glycine receptor binding” (Bioorg Med Chem, 2008).

Target in one assay: not listed separately
Briefly: (§1) Displacement of [3H]strychnine from Wistar rat glycine receptor in spinal cord membrane in presence of 10 uM glycine. The assay is classed as cell membranes. A digest of the protocol:
(§2)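 Rat spinal cord synaptic membrane [3H]strychnine (3 nM) binding in 50 mM Tris-HCl/200 mM KSCN, 0 °C, 35 min, with 10 μM glycine present during test-ligand displacement. Filtration on GF/B, scintillation counting. Nonspecific binding was defined by 2 mM glycine. IC50 and slope come from concentration-displacement curves; three experiments.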
For `O=C(OC1CC2CCC(C1)N2)c1c[nH]c2ccccc12` (stereo not drawn) [NORTROPISETRON], the IC50 stood at 9.3 nM.

The next assay is filed under the species Rattus norvegicus. The assay is described as §1. The assay is classed as cell membranes. A digest of the protocol: as §2
In the case of `O=C(OC1CC2CCC(C1)N2)c1c[nH]c2ccccc12` (stereo not drawn) [NORTROPISETRON], the Activity came to 60%.

The species entered for a further assay is Rattus norvegicus. Briefly: Displacement of [3H]strychnine from Wistar rat glycine receptor in spinal cord membrane. The assay is classed as cell membranes. In a few lines:
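Male Wistar rat spinal cord crude synaptic membranes, washed in 50 mM Tris-HCl pH 7.4 and pre-spun in buffer with 200 mM KSCN. Binding in 50 mM Tris-HCl plus 200 mM KSCN with 3 nM [3H]strychnine, 0 °C for 35 min. Duplicate aliquots were vacuum-filtered on GF/B filters and counted by scintillation. Nonspecific binding was taken with 2 mM glycine. Displacement curves were fitted (Eq. 2) for K_A and α; 3–6 experiments.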
In turn, `CN1[C@@H]2CC[C@H]1C[C@H](OC(=O)c1ccc(C(=O)O[C@H]3C[C@H]4CC[C@@H](C3)N4C)cc1)C2` had a K of 24.6 µM. The same measure, in the same setting: the result for `CN1[C@@H]2CC[C@H]1C[C@H](OC(=O)c1cccc(C(=O)O[C@H]3C[C@H]4CC[C@@H](C3)N4C)c1)C2` reads 0.197 µM; that for `CCN1[C@@H]2CC[C@H]1C[C@@H](OC(=O)CCC(=O)O[C@H]1C[C@H]3CC[C@@H](C1)N3CC)C2`, more than 100 µM; that for `O=C(OC1CC2CCC(C1)N2)c1c[nH]c2ccccc12` (stereo not drawn) [NORTROPISETRON], 0.017 µM. In turn, `CN1[C@@H]2CC[C@H]1C[C@H](OC(=O)c1ccc(Cl)nc1)C2` registered a K of 5.7 µM. In turn, `O=C(O[C@H]1C[C@H]2CC[C@@H](C1)N2)C1c2ccccc2Oc2ccccc21` yielded a K of 3.1 µM.

The molecule `CN1[C@@H]2CCC[C@H]1C[C@H](OC(=O)/C=C/C(=O)O[C@@H]1C[C@H]3CCC[C@@H](C1)N3C)C2` had a K of 20.8 µM. Same read-out and setting: the same measure for `CN1[C@@H]2CC[C@H]1C[C@@H](OC(=O)/C=C/C(=O)O[C@H]1C[C@H]3CC[C@@H](C1)N3C)C2`: 7.5 µM; for `O=C(O[C@@H]1C[C@@H]2N[C@H](C1)[C@@H]1O[C@@H]12)[C@H](CO)c1ccccc1`: 8 µM. Still for that read-out and setting: the same measure for `O=C(O[C@@H]1C[C@H]2CC[C@@H](C1)N2)c1cccnc1`: 0.082 µM; for `CN1[C@@H]2CC[C@H]1C[C@H](OC(=O)c1cccnc1)C2`: 2.2 µM.
